The results in this text go back to ChEMBL document CHEMBL1139845, “Synthesis and biological evaluation of novel 1-deoxy-1-[6-[((hetero)arylcarbonyl)hydrazino]- 9H-purin-9-yl]-N-ethyl-beta-D-ribofuranuronamide derivatives as useful templates for the development of A2B adenosine receptor agonists” (J Med Chem, 2007).

The target in test [1] is T1, Adenosine receptor A3 (Homo sapiens) (UniProt P0DMS8).
T1 sequence (whole entry): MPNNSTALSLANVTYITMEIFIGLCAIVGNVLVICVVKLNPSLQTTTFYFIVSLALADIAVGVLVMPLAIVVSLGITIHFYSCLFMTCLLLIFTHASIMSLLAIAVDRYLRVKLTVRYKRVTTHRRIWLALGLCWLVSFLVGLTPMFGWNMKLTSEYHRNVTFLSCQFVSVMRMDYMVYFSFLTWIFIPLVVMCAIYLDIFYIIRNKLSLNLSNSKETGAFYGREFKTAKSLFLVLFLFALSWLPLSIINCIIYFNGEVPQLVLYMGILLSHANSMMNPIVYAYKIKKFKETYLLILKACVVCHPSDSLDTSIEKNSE
In words: (§1) Displacement of [125I]AB-MECA from human adenosine A3 receptor expressed in CHO cells. The test is classed as cell-based. Put shortly: (§2)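 Membranes from CHO cells expressing hA3, 50 µg protein/assay, pretreated with adenosine deaminase. Incubated with [¹²⁵I]AB-MECA in 50 mM Tris-HCl, 10 mM MgCl₂, 1 mM EDTA, pH 7.4, at 6–8 concentrations of test compound, 60 min at 37 °C. Nonspecific binding defined with 1 µM AB-MECA. GF/B filtration. Ki obtained by Cheng–Prusoff. Mean ± SEM of 3–4 experiments in duplicate.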

Test [2] addresses T2, Adenosine receptor A3 (Homo sapiens, UniProt P0DMS8).
T2 sequence (P0DMS8 whole entry): T1 sequence (whole entry)
The test is described as §1. The test is classed as cell-based. Put shortly: as §2

Test [3] deals with T3, Adenosine receptor A1 (Homo sapiens) (UniProt P30542).
T3 sequence (whole entry): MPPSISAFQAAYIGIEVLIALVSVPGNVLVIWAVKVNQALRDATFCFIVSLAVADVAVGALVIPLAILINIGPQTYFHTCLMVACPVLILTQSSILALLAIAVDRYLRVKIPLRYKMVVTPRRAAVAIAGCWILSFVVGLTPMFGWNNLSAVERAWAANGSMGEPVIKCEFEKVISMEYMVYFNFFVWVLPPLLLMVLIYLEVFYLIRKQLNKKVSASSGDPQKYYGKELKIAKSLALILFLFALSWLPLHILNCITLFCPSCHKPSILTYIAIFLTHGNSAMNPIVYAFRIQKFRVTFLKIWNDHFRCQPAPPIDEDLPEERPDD
In words: (§3) Displacement of [3H]CHA from human adenosine A1 receptor expressed in CHO cells. The test is classed as cell-based. A digest of the protocol:
(§4)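 Membranes from hA1 CHO cells, 50 µg protein/assay, pretreated with adenosine deaminase. Incubated with 1 nM [³H]CHA in 50 mM Tris-HCl pH 7.4 at 6–8 concentrations, 150 min at 25 °C. Nonspecific binding defined with 10 µM CHA. GF/B filtration and scintillation counting. Ki obtained by Cheng–Prusoff. Mean ± SEM of 3–4 experiments in duplicate.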
(In general: Loss of bound radioactivity is the signal in a displacement assay; it reports binding, not function.)

Test [4] deals with T4, Adenosine receptor A1 (Homo sapiens, UniProt P30542).
T4 sequence (P30542 whole entry): T3 sequence (whole entry)
The description is as §3. The test is classed as cell-based. Put shortly: as §4

Test [5] concerns the target T5, Adenosine receptor A2b (Homo sapiens, UniProt P29275).
T5 sequence (P29275 whole entry): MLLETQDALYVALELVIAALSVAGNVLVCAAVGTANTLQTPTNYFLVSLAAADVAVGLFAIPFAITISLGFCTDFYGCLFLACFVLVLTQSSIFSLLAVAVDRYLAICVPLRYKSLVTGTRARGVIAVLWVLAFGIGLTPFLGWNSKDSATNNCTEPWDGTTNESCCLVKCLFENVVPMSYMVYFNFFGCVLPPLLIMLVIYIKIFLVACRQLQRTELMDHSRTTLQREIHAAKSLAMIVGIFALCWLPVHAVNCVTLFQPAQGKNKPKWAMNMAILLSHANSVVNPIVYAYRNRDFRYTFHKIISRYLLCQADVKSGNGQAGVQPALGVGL
Briefly: (§5) Activity at human adenosine A2B receptor expressed in CHO cells assessed as stimulation of cAMP levels. The test is classed as functional, cell-based. A digest of the protocol:
(§6)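 Whole CHO cells transfected with human A2B (1 × 10⁶ cells/assay), preincubated 10 min at 37 °C with adenosine deaminase 2 IU/mL and Ro 20-1724 as PDE inhibitor. Ligands (1 nM to 10 µM) were then added for 5 min. Stopped with cold 6% TCA and ether-extracted. cAMP measured by competition binding to bovine adrenal binding protein with [³H]cAMP. Mean ± SEM of 3–4 experiments in duplicate.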
A general note: cAMP levels reflect the balance of adenylyl cyclase and phosphodiesterase activity.

Test [6] deals with T6, Adenosine receptor A2b (Homo sapiens) (UniProt P29275).
T6 sequence (whole entry): T5 sequence (P29275 whole entry)
Described as §5. The test is classed as functional, cell-based. On the set-up: concentration or dose not given beside the values. A digest of the protocol: as §6

Test [7] concerns the target Adenosine receptor A2a (Homo sapiens, UniProt P29274). In words: Displacement of [3H]CGS-21680 from human adenosine A2A receptor expressed in CHO cells. The test is classed as cell-based. On the set-up: concentration or dose not given beside the values.

Structures are written as SMILES. pEC50, pKi: −log10 of the molar value. Where only a bound is given, the exact number is not on record here.

Chain of Adenosine receptor A2a (P29274 whole entry): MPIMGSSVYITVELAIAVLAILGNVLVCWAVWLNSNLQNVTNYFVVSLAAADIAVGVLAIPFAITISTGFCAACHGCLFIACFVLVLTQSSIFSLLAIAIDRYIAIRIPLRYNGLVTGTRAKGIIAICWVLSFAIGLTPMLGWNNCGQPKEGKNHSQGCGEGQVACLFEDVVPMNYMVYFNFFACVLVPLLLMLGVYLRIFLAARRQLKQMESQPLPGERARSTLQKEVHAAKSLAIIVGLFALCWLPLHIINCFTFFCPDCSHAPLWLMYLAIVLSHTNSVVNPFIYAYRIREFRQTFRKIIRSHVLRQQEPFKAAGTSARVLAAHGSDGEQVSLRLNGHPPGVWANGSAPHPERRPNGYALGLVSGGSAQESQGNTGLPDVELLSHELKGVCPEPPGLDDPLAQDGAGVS

Consider `CCNC(=O)[C@H]1O[C@@H](n2cnc3c(NNC(=O)c4cc(C)on4)nc(Cl)nc32)[C@H](O)[C@@H]1O`, for which the Activity in test [1] was found to be 16%; in test [3], 7%; in test [6] it was 21%; in test [7], 3%. Further, the negative-log Ki (pKi) in test [2], in test [4] and in test [7] was less than 5.30 throughout. For the same compound, the pEC50 (commonly −log10 of the EC50, conventionally taken in molar units) in test [5] was less than 5.30.
Consider `CCNC(=O)[C@H]1O[C@@H](n2cnc3c(NNC(=O)c4cccnc4)ncnc32)[C@H](O)[C@@H]1O`, for which the Activity in test [1] came out at 17%; in test [3], 11%; in test [6], 9%; in test [7] it was 7%. For the same compound, the pKi in test [2], in test [4] and in test [7] was less than 5.30 in each case. Further, the pEC50 in test [5] is less than 5.30.
Consider `CCNC(=O)[C@H]1O[C@@H](n2cnc3c(NNC(=O)c4ccccc4)nc(Cl)nc32)[C@H](O)[C@@H]1O`, for which the Activity in test [1] was 45%; in test [3], 37%; in test [6], 5%; in test [7], 40%. The pKi in test [2], in test [4] and in test [7] was less than 5.30 each time. Moreover, in test [5], the negative logarithm of the EC50 (pEC50) was less than 5.30.
On to `CCNC(=O)[C@H]1O[C@@H](n2cnc3c(NNC(=O)c4ccco4)ncnc32)[C@H](O)[C@@H]1O`, for which the Activity in test [1] is 23%; in test [6] (filed as agonist), “Agonist”. Further, the figures for the pKi in test [2], in test [4] and in test [7] were less than 5.30, 5.98 and 5.81, respectively.
As for `CCNC(=O)[C@H]1O[C@@H](n2cnc3c(NNC(=O)c4ccc(C)o4)ncnc32)[C@H](O)[C@@H]1O`, in test [1], the Activity was determined as 15%. Moreover, the negative logarithm of the Ki (pKi) – broadly, the Ki on a negative log10 scale, so that one unit is a factor of ten – in test [2] was less than 5.30; in test [7] it was 5.80.
The compound `CCNC(=O)[C@H]1O[C@@H](n2cnc3c(NNC(=O)Cc4cccs4)nc(Cl)nc32)[C@H](O)[C@@H]1O` showed a negative-log Ki (pKi) in test [2] of 7.60.
In test [1], `CCNC(=O)[C@H]1O[C@@H](n2cnc3c(NNC(=O)c4ccc(C)s4)ncnc32)[C@H](O)[C@@H]1O` registered an Activity of 19%. The pKi in test [2] is less than 5.30; in test [4] it was 5.96; in test [7], 5.68.
Compound `CCNC(=O)[C@H]1O[C@@H](n2cnc3c(NNC(=O)c4ccsc4)nc(Cl)nc32)[C@H](O)[C@@H]1O` had an Activity in test [1] of 18%. Besides, the negative logarithm of the Ki (pKi) in test [2] was less than 5.30; in test [7], 5.48.
For the compound `CCNC(=O)[C@H]1O[C@@H](n2cnc3c(NNC(=O)c4cc(-c5ccccc5)on4)nc(Cl)nc32)[C@H](O)[C@@H]1O`, the Activity in test [1] came out at 15%; in test [3], 5%; in test [6] it was 24%; in test [7], 2%. Also, the pKi in test [2], in test [4] and in test [7] was less than 5.30 throughout. For the same compound, in test [5], the negative logarithm of the EC50 (pEC50) is less than 5.30.
On to `CCNC(=O)[C@H]1O[C@@H](n2cnc3c(NNC(=O)c4nc([N+](=O)[O-])cn4C)ncnc32)[C@H](O)[C@@H]1O`, for which the Activity in test [1] was found to be 11%; in test [3], 7%; in test [6], 14%; in test [7], 12%. The pKi in test [2], in test [4] and in test [7] was less than 5.30 each time. For the same compound, in test [5], the pEC50 is less than 5.30.
Turning to `CCNC(=O)[C@H]1O[C@@H](n2cnc3c(NNC(=O)c4ccc(C)s4)nc(Cl)nc32)[C@H](O)[C@@H]1O`, the Activity in test [1] was found to be 17%. Besides, the pKi in test [2] was less than 5.30; in test [4] it was 5.59; in test [7], 5.39.
In the case of `CCNC(=O)[C@H]1O[C@@H](n2cnc3c(NNC(=O)c4ccc(Cl)cc4)ncnc32)[C@H](O)[C@@H]1O`, the Activity in test [1] is 20%; in test [3], 5%; in test [6] it was 6%; in test [7], 8%. Also, the pKi in test [2], in test [4] and in test [7] was less than 5.30 in each case. Moreover, the pEC50 in test [5] is less than 5.30.
For the compound `CCNC(=O)[C@H]1O[C@@H](n2cnc3c(NNC(=O)c4sccc4C)nc(Cl)nc32)[C@H](O)[C@@H]1O`, in test [1], the Activity stood at 9%. For the same compound, the negative logarithm of the Ki (pKi) is less than 5.30 in test [2], 5.80 in test [4] and 5.42 in test [7].
In test [1], `CCNC(=O)[C@H]1O[C@@H](n2cnc3c(NNC(=O)c4ccco4)nc(Cl)nc32)[C@H](O)[C@@H]1O` showed an Activity of 26%. Moreover, the values for the negative-log Ki (pKi) in test [2], in test [4] and in test [7] were less than 5.30, 5.46 and 5.31, respectively.
Regarding `CCNC(=O)[C@H]1O[C@@H](n2cnc3c(NNC(=O)c4ccc[nH]4)nc(Cl)nc32)[C@H](O)[C@@H]1O`, in test [1], the Activity came out at 11%. For the same compound, the negative-log Ki (pKi) is less than 5.30 in test [2] and 5.49 in test [7].
On to `CCNC(=O)[C@H]1O[C@@H](n2cnc3c(NNC(=O)c4ccccc4)ncnc32)[C@H](O)[C@@H]1O`, for which the Activity in test [1] worked out at 8%; in test [3] it was 35%; in test [6], 10%; in test [7], 18%. For the same compound, the pKi in test [2], in test [4] and in test [7] was less than 5.30 in each case. Also, the pEC50 in test [5] was less than 5.30.
In test [1], `CCNC(=O)[C@H]1O[C@@H](n2cnc3c(NNC(=O)c4cccs4)nc(Cl)nc32)[C@H](O)[C@@H]1O` came in with an Activity of 12%. For the same compound, the results for the negative-log Ki (pKi) in test [2] and in test [7] were less than 5.30 and 5.77, respectively.
As for `CCNC(=O)[C@H]1O[C@@H](n2cnc3c(NNC(=O)c4ccc(Br)o4)ncnc32)[C@H](O)[C@@H]1O`, in test [1], the Activity was 13%. The values for the pKi in test [2], in test [4] and in test [7] were less than 5.30, 6.11 and 5.92, respectively. The negative-log EC50 (pEC50) in test [5] is 6.43.
